Key:
[1] = folding enthalpy; higher = less favourable; fluorescence melt of hairpins on a sequencing array, two-state fit; conditions: sodium 0.088 M
Summary of the method: (§1)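 Cy3 signals were normalised both to pre-quench Cy3 and to control constructs. They came from library hairpins carrying annealed Cy3 and quencher oligos on a sequenced MiSeq flow cell, imaged in 50 mM Na-HEPES pH 8.0, 25 mM NaCl, in 2.5 °C steps up to 60 °C. Bootstrapped two-state fits gave melting temperature and folding enthalpy, and four replicates were combined by inverse variance. Fitted temperatures were then raised by 9.35 °C to match UV melts.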

[2] = melting temperature; fluorescence melt of hairpins on a sequencing array, two-state fit, raised by 9.35 °C to match UV melts; conditions: sodium 0.088 M
Summary of the method: as §1

GTTCAACCGAAAGGTAAC (((..(((....))))))
folding enthalpy [1]: -11.7 kcal/mol
Tm [2]: 26.7 °C

GCAGCGGGAAACTGCTGC (((((.(....).)))))
folding enthalpy [1]: -43.1 kcal/mol
Tm [2]: 66 °C

GATCTTTATCAAGATC ((((((....))))))
folding enthalpy [1]: -29.4 kcal/mol
Tm [2]: 39.3 °C

GTTACAGCGAAAGCTAAC (((..(((....))))))
folding enthalpy [1]: -11.1 kcal/mol
Tm [2]: 28.2 °C

GCTAAGCGAAAGCGTCGC ((.(.((....)).).))
folding enthalpy [1]: -14 kcal/mol
Tm [2]: 45.8 °C

GCACCAGAAATGGTGC ((((((....))))))
folding enthalpy [1]: -35.6 kcal/mol
Tm [2]: 67.8 °C

GTTCCCGAAAGGGGAAC ((((((....))).)))
folding enthalpy [1]: -20.8 kcal/mol
Tm [2]: 57.4 °C

GCCGCGCGAAAGCACAGC ((.(.((....)).).))
folding enthalpy [1]: -13.6 kcal/mol
Tm [2]: 46.9 °C

GATCTCGCAAGAGATC ((((((....))))))
folding enthalpy [1]: -37.5 kcal/mol
Tm [2]: 67.3 °C

GTCAAATCGAAAGATGAC (((..(((....))))))
folding enthalpy [1]: -16.1 kcal/mol
Tm [2]: 35.6 °C

GCGTAATAACGC ((((....))))
folding enthalpy [1]: -21.1 kcal/mol
Tm [2]: 51.6 °C

GATCTCTGTCGAGATC ((((((....))))))
folding enthalpy [1]: -37.4 kcal/mol
Tm [2]: 51.8 °C

GATCCCTGTGGGGATC ((((((....))))))
folding enthalpy [1]: -41.6 kcal/mol
Tm [2]: 65.3 °C

CGGGCGGAAACGCACCCG ((((((....)))..)))
folding enthalpy [1]: -13.1 kcal/mol
Tm [2]: 48.8 °C

GGAGAAGCGAAAGCTTCC (((..(((....))))))
folding enthalpy [1]: -9.26 kcal/mol
Tm [2]: 42.7 °C

GTCTTAGCGAAAGCTGAC (((..(((....))))))
folding enthalpy [1]: -14.9 kcal/mol
Tm [2]: 39 °C

GCGCCCCGAAAGGGCCGC (((.(((....))).)))
folding enthalpy [1]: -19.8 kcal/mol
Tm [2]: 61.2 °C

ACCGGGAAACCGGT (((((....)))))
folding enthalpy [1]: -16.6 kcal/mol
Tm [2]: 66.5 °C

GGCCGCGAAAGCGTAGCC ((((((....)))..)))
folding enthalpy [1]: -22.5 kcal/mol
Tm [2]: 61 °C

GCACGGTCGAAAGACTGC (((..(((....))))))
folding enthalpy [1]: -13.9 kcal/mol
Tm [2]: 39.4 °C

CGGCCGGAAACGGTCCG ((((((....))).)))
folding enthalpy [1]: -32 kcal/mol
Tm [2]: 57.7 °C

GGAATACGAAAGTACTCC (((.(((....))).)))
folding enthalpy [1]: -27.4 kcal/mol
Tm [2]: 39.5 °C

GGGGACGAAAGTCGTCCC ((((((....)))..)))
folding enthalpy [1]: -20.8 kcal/mol
Tm [2]: 61.3 °C

GATCTTCGTGAAGATC ((((((....))))))
folding enthalpy [1]: -41 kcal/mol
Tm [2]: 53.3 °C

GCGCTGCGAAAGCACCGC (((.(((....))).)))
folding enthalpy [1]: -46.8 kcal/mol
Tm [2]: 53.9 °C

GCAGGCGAAAGCCCATGC ((((((....)))..)))
folding enthalpy [1]: -13.2 kcal/mol
Tm [2]: 41.4 °C

GGATACCGAAAGGTTTCC (((.(((....))).)))
folding enthalpy [1]: -37.6 kcal/mol
Tm [2]: 50.2 °C

GCGGAGTCGAAAGACCGC (((..(((....))))))
folding enthalpy [1]: -38 kcal/mol
Tm [2]: 53.7 °C

GATCAAGCGATTGATC ((((((....))))))
folding enthalpy [1]: -39.6 kcal/mol
Tm [2]: 48 °C

GGGTGGCCGAAAGGCCCC (((..(((....))))))
folding enthalpy [1]: -11.8 kcal/mol
Tm [2]: 54.2 °C

GTGAGCGGAAACGCTTGC (..((((....))))..)
folding enthalpy [1]: -16.2 kcal/mol
Tm [2]: 43.8 °C

GGCATGGGAAACCATACC ((.((((....)))).))
folding enthalpy [1]: -26.2 kcal/mol
Tm [2]: 41 °C

GGATCCGAAAGGACGTCC ((((((....)))..)))
folding enthalpy [1]: -13.8 kcal/mol
Tm [2]: 31.9 °C

GCGTCAGGAAACTGACAC (.(((((....))))).)
folding enthalpy [1]: -13.1 kcal/mol
Tm [2]: 43.3 °C

GTTCCTCGAAAGAGAAAC (((.(((....))).)))
folding enthalpy [1]: -20.3 kcal/mol
Tm [2]: 38.1 °C

GATCCTTTTAGGATC ((((((...))))))
folding enthalpy [1]: -28.8 kcal/mol
Tm [2]: 58.9 °C

GGAGGGACGAAAGTCTCC (((..(((....))))))
folding enthalpy [1]: -13.4 kcal/mol
Tm [2]: 39.2 °C

GTGCATGGAAACATGCAC (((((((....)))))))
folding enthalpy [1]: -33.8 kcal/mol
Tm [2]: 68.6 °C

GATCGTCAGACGATC ((((((...))))))
folding enthalpy [1]: -35.2 kcal/mol
Tm [2]: 52.5 °C

GCAAGGCGAAAGCTTGGC ((.(.((....)).).))
folding enthalpy [1]: -17.9 kcal/mol
Tm [2]: 44 °C

GATCAGAGTACTGATC ((((((....))))))
folding enthalpy [1]: -37.4 kcal/mol
Tm [2]: 49 °C

GGCCCAGGAAACTGAGCC (((.(((....))).)))
folding enthalpy [1]: -32.4 kcal/mol
Tm [2]: 49 °C

GACTGCGAAAGCAAGTC ((((((....))).)))
folding enthalpy [1]: -21.3 kcal/mol
Tm [2]: 56.1 °C

GCTACCGGAAACGGCAAC (.(.(((....))).).)
folding enthalpy [1]: -8.04 kcal/mol
Tm [2]: 18.5 °C

GTATCGGGAAACTGGTAC (((.(.(....).).)))
folding enthalpy [1]: -17.8 kcal/mol
Tm [2]: 32.3 °C

GATCGTTGTTACGATC ((((((....))))))
folding enthalpy [1]: -37.7 kcal/mol
Tm [2]: 57.4 °C

GATGCCGGAAACGGTGTC ((..(((....)))..))
folding enthalpy [1]: -24.3 kcal/mol
Tm [2]: 47.8 °C

GGCTAGCGAAAGCTTGCC (((.(((....))).)))
folding enthalpy [1]: -36.3 kcal/mol
Tm [2]: 65.6 °C

GATCCCTTGTGGGATC ((((((....))))))
folding enthalpy [1]: -31 kcal/mol
Tm [2]: 62.4 °C

GTATGCGAAAGCACTTAC ((((((....)))..)))
folding enthalpy [1]: -13.1 kcal/mol
Tm [2]: 35.1 °C

GACTACCGAAAGGTGGTC (((.(((....))).)))
folding enthalpy [1]: -38.6 kcal/mol
Tm [2]: 58.4 °C

GATCCTCAACAGGATC ((((((....))))))
folding enthalpy [1]: -37.2 kcal/mol
Tm [2]: 48.7 °C

GCGTCACGAAAGTGTCGC (((.(((....))).)))
folding enthalpy [1]: -42.4 kcal/mol
Tm [2]: 63.4 °C

GCCCTCGAAAGAGCCGGC ((((((....)))..)))
folding enthalpy [1]: -18.4 kcal/mol
Tm [2]: 40.4 °C

GGAACAGGAAACTATTCC ((((.((....)).))))
folding enthalpy [1]: -13.4 kcal/mol
Tm [2]: 24.7 °C

GCAGACGGAAACATCCGC ((.((.(....).)).))
folding enthalpy [1]: -13.3 kcal/mol
Tm [2]: 26.5 °C

GCTACCGAAAGGTCTAGC ((((((....)))..)))
folding enthalpy [1]: -14.9 kcal/mol
Tm [2]: 36.6 °C

GCTCCGCGAAAGCGAGGC ((..(((....)))..))
folding enthalpy [1]: -14.4 kcal/mol
Tm [2]: 55.6 °C

GATCTCCTGAGAGATC ((((((....))))))
folding enthalpy [1]: -39 kcal/mol
Tm [2]: 53.2 °C

GTGGACGAAAGTCGACAC ((((((....)))..)))
folding enthalpy [1]: -21.8 kcal/mol
Tm [2]: 47.5 °C

GTCGTCGAAAGACCTGAC ((((((....)))..)))
folding enthalpy [1]: -14.7 kcal/mol
Tm [2]: 31.7 °C

GATCGAACACTCGATC ((((((....))))))
folding enthalpy [1]: -31 kcal/mol
Tm [2]: 48.9 °C

GCGAATTATCGC ((((....))))
folding enthalpy [1]: -21.3 kcal/mol
Tm [2]: 47.8 °C

GATTCAGGAAACTGAACC (.(((((....))))).)
folding enthalpy [1]: -17.4 kcal/mol
Tm [2]: 31.4 °C

GTCCAGGGAAACCCAGAC (((..((....))..)))
folding enthalpy [1]: -17.4 kcal/mol
Tm [2]: 31.4 °C

GCTTAGCGAAAGCGTAGC (((..((....))..)))
folding enthalpy [1]: -28.9 kcal/mol
Tm [2]: 61.3 °C

GACGCAGAAATGCGTC ((((((....))))))
folding enthalpy [1]: -35.9 kcal/mol
Tm [2]: 68.5 °C

GAAGGCGGAAACACCTTC (((((.(....).)))))
folding enthalpy [1]: -30.9 kcal/mol
Tm [2]: 42.7 °C

GATCAAGTCCTTGATC ((((((....))))))
folding enthalpy [1]: -38.2 kcal/mol
Tm [2]: 49.7 °C

GTAGTAGGAAACTACTAC (((((((....)))))))
folding enthalpy [1]: -41.9 kcal/mol
Tm [2]: 53.3 °C

GCTCAGCGAAAGCGGTGC ((.(.((....)).).))
folding enthalpy [1]: -17.8 kcal/mol
Tm [2]: 55.2 °C

GCGTCCCGACGC ((((....))))
folding enthalpy [1]: -23.3 kcal/mol
Tm [2]: 61 °C

GATCACACAGGTGATC ((((((....))))))
folding enthalpy [1]: -44.3 kcal/mol
Tm [2]: 54.5 °C

GCTTCCCGAAAGGGAGC (((.(((....))))))
folding enthalpy [1]: -22.3 kcal/mol
Tm [2]: 57.1 °C

GGGATCGAAAGATTCCC ((((((....))).)))
folding enthalpy [1]: -25 kcal/mol
Tm [2]: 51 °C

GACAACGGAAACGTCGTC (((.(((....))).)))
folding enthalpy [1]: -29.5 kcal/mol
Tm [2]: 43.4 °C

GTCTACGAAAGTAGTGAC ((((((....)))..)))
folding enthalpy [1]: -14.3 kcal/mol
Tm [2]: 33.4 °C

GTTAATCGAAAGATGAAC (((.(((....))).)))
folding enthalpy [1]: -25.1 kcal/mol
Tm [2]: 38.3 °C

GCCAGGGGAAACTCTGGC (((((.(....).)))))
folding enthalpy [1]: -40.9 kcal/mol
Tm [2]: 56.1 °C

GATGAGGGAAACCTCGTC ((.((((....)))).))
folding enthalpy [1]: -22.3 kcal/mol
Tm [2]: 47.9 °C

GCCGCGCGAAAGCAGGGC (((..((....))..)))
folding enthalpy [1]: -23.1 kcal/mol
Tm [2]: 61.5 °C

GAAAACCGAAAGGTTTC (((.(((....))))))
folding enthalpy [1]: -15.9 kcal/mol
Tm [2]: 44.2 °C

TTCGGGAAACCGAA (((((....)))))
folding enthalpy [1]: -18.8 kcal/mol
Tm [2]: 46.7 °C

CGGTTTCGGAAACGACCG (((..(((....))))))
folding enthalpy [1]: -17.1 kcal/mol
Tm [2]: 38 °C

CTCGAGAAATCGAG (((((....)))))
folding enthalpy [1]: -21.2 kcal/mol
Tm [2]: 47.9 °C

GCGATCGGTCGC ((((....))))
folding enthalpy [1]: -31.6 kcal/mol
Tm [2]: 48.5 °C

GCCCTTCGAAAGAAGGC (((.(((....))))))
folding enthalpy [1]: -21.4 kcal/mol
Tm [2]: 52.9 °C

GATCTACGTATAGATC ((((((....))))))
folding enthalpy [1]: -33.8 kcal/mol
Tm [2]: 41.2 °C

GATCAGCACCCTGATC ((((((....))))))
folding enthalpy [1]: -33.1 kcal/mol
Tm [2]: 48.7 °C

CGGAATCGGAAACGACCG (((..(((....))))))
folding enthalpy [1]: -16.6 kcal/mol
Tm [2]: 35.3 °C

GACTTTGGAAACAGAGTC ((((.((....)).))))
folding enthalpy [1]: -31.1 kcal/mol
Tm [2]: 38.1 °C

GCCTGTGGAAACACGGGC (((.(((....))).)))
folding enthalpy [1]: -41 kcal/mol
Tm [2]: 61.9 °C

GGTATGGAAACATACC ((((((....))))))
folding enthalpy [1]: -41.9 kcal/mol
Tm [2]: 53.4 °C

From the array DNA melting data of Ke et al. (doi:10.1101/2024.01.08.574731)
